Tests used:
Format in all cases: functional
[1] = test system: WiDr; test: Antiproliferative activity against human WiDr cells after 48 hrs by sulforhodamine B assay
Summary of the method: (§1)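 Dose-response curves built per compound up to 100 μM maximum; percentage of growth (PG) computed, with GI₅₀, TGI and LC₅₀ taken as concentrations giving PG +50, 0 and −50. TGI and LC₅₀ reported only when below 100 μM. Values in μM, means of two to four experiments with standard deviation.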

[2] = test system: A2780; test: Antiproliferative activity against human A2780 cells after 48 hrs by sulforhodamine B assay; details: A2780, 48 h; summary of the method: as §1
[3] = test system: SW1573; test: Antiproliferative activity against human SW1573 cells after 48 hrs by sulforhodamine B assay; details: SW1573, 48 h; for CC50: read-out: LC50 (the source's name); summary of the method: as §1

SMILES	GI50 [2] [µM]	GI50 [3] [µM]	GI50 [1] [µM]	TGI [1] [µM]	LC50 (concentration giving 50% net cell kill) [2] [µM]	TGI [2] [µM]	TGI [3] [µM]	CC50 [3] [µM]
c1ccc([C@H]2OC[C@H]3OCCC[C@H]3O2)cc1	> 100	> 100	> 100	–	–	–	–	–
c1cc([C@H]2OC[C@H]3OCCC[C@H]3O2)nc([C@H]2OC[C@H]3OCCC[C@H]3O2)c1	> 100	> 100	> 100	–	–	–	–	–
C=C[C@H]1CCC[C@@H]([C@H]2COC(C)(C)O2)O1	–	–	> 100	–	–	–	–	–
CC(C)(C)[Si](C)(C)O[C@@H]1CCCO[C@@H]1CO/C=C/C(=O)OCc1ccccc1	26	26	37	–	–	–	–	–
CC(C)(C)[Si](C)(C)O[C@@H]1CCCO[C@@H]1COCC(=O)OCc1ccccc1	28	29	37	88	94	81	85	–
O=C(COC[C@H]1OCCC[C@H]1O)OCc1ccccc1	> 100	> 100	> 100	–	–	–	–	–
O=C1COC[C@H]2OCCC[C@H]2O1	> 100	> 100	> 100	–	–	–	–	–
c1cc([C@H]2OC[C@H]3OCCC[C@H]3O2)ccc1[C@H]1OC[C@H]2OCCC[C@H]2O1	> 100	> 100	> 100	–	–	–	–	–
O=C(COC[C@H]1OCCC[C@@H]1O)OCc1ccccc1 (relative stereo)	> 100	> 100	> 100	–	–	–	–	–
O=C1COC[C@H]2OCCC[C@@H]2O1 (relative stereo)	> 100	> 100	> 100	–	–	–	–	–
C=CCOC[C@H]1OCCC[C@H]1O[Si](C)(C)C(C)(C)C (relative stereo)	15	18	88	–	68	32	39	85
CC(C)(C)[Si](C)(C)O[C@H]1CCCO[C@@H]1COCC(=O)OCc1ccccc1 (relative stereo)	17	17	28	91	74	36	37	79

Second part, led by results:

GI50 [2] [µM]	GI50 [3] [µM]	SMILES	GI50 [1] [µM]	TGI [1] [µM]	LC50 (concentration giving 50% net cell kill) [2] [µM]	TGI [2] [µM]	TGI [3] [µM]	CC50 [3] [µM]
> 100	> 100	CC(C)(C)[Si](C)(C)O[C@@H]1CCCO[C@@H]1COCCCO	> 100	–	–	–	–	–
> 100	> 100	COC(=O)CCOC[C@H]1OCCC[C@H]1O[Si](C)(C)C(C)(C)C	> 100	–	–	–	–	–
> 100	> 100	CC(C)(C)[Si](C)(C)O[C@@H]1CCCO[C@@H]1CO/C=C/CO	> 100	–	–	–	–	–
> 100	> 100	CC(C)(C)[Si](C)(C)O[C@@H]1CCCO[C@@H]1CO (relative stereo)	> 100	–	–	–	–	–
30	50	COC(=O)/C=C/OC[C@H]1OCCC[C@H]1O[Si](C)(C)C(C)(C)C (relative stereo)	36	–	–	82	–	–
> 100	> 100	CC(C)(C)[Si](C)(C)O[C@H]1CCCO[C@@H]1CO (relative stereo)	> 100	–	–	–	–	–
> 100	> 100	CC(C)(C)[Si](C)(C)O[C@@H]1CCCO[C@@H]1COCC(=O)O (relative stereo)	> 100	–	–	–	–	–
